How the values were obtained:
Assay type in all cases: cell-based
Thymidylate kinase = biological target: T1, Thymidylate kinase (Homo sapiens, UniProt P23919); assay: Concentration required to reduce Thymidylate kinase rate by 50% in human blast cells
T1 sequence (P23919 whole entry): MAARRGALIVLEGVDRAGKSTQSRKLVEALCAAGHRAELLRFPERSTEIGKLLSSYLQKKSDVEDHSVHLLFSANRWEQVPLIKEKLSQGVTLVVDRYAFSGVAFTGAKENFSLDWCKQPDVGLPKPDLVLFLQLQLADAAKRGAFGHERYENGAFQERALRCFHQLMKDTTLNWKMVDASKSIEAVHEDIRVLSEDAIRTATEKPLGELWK
Summary of the method: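 Enzyme: dialyzed extract of blast cells from an acute myeloid leukemia patient. Data were fitted by nonlinear least-squares regression to response = a + b ln[inhibitor], error weighting 1/(γ+γ)^2, and the IC50 was derived from the fit.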

[1] = Concentration required to reduce Ribonucleotide reductase rate by 50% in L1210 cells
Summary of the method: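 Enzyme: crude L1210 extract brought to pH 5.2 with 1 M acetic acid; the precipitate was dissolved in 50 mM Tris-HCl pH 8.0. CDP reductase activity was measured by a published method. Data were fitted by nonlinear least-squares regression to response = a + b ln[inhibitor] with weighted error, and the IC50 was taken from the fit.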

[2] = Concentration required to reduce thymidine kinase rate by 50% in L1210 cells
Summary of the method: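 Cytoplasmic isoenzyme affinity-purified from L1210 cells. Reaction: 1 mM ATP, 1 mM MgCl2, 10 μM [3H]thymidine (150 μCi/μmol), 5% sucrose, 40 mM Tris pH 7.8. Inhibitor ranged 0-500 μM. Inhibitor concentrations were verified by UV absorbance at 260 nm.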

Structure (SMILES)	IC50 (Thymidylate kinase) [µM]	IC50 [1] [µM]	IC50 [2] [µM]
Nc1ncnc2c1ncn2C1O[C@H](COP(=O)(O)OP(=O)(O)OP(=O)(O)OP(=O)(O)OP(=O)(O)OC[C@H]2OC(n3cnc4c(N)ncnc43)[C@H](O)[C@@H]2O)[C@@H](O)[C@H]1O (some centres undefined)	> 1000	–	–
Cc1cn(C2C[C@H](O)[C@@H](COP(=O)(O)CP(=O)(O)OP(=O)(O)OC[C@H]3OC(n4cnc5c(N)ncnc54)[C@H](O)[C@@H]3O)O2)c(=O)[nH]c1=O (some centres undefined)	730	460	> 500
Cc1cn(C2C[C@H](O)[C@@H](COP(=O)(O)CP(=O)(O)OP(=O)(O)OP(=O)(O)OP(=O)(O)OP(=O)(O)OC[C@H]3OC(n4cnc5c(N)ncnc54)[C@H](O)[C@@H]3O)O2)c(=O)[nH]c1=O (some centres undefined)	4	230	19.7
Cc1cn(C2C[C@H](O)[C@@H](COP(=O)(O)CP(=O)(O)OP(=O)(O)OP(=O)(O)OC[C@H]3OC(n4cnc5c(N)ncnc54)[C@H](O)[C@@H]3O)O2)c(=O)[nH]c1=O (some centres undefined)	340	300	17
Cc1cn([C@H]2C[C@H](O)[C@@H](CO[P@@](=O)(O)O[P@@](=O)(O)O[P@@](=O)(O)O[P@@](=O)(O)OC[C@H]3O[C@@H](n4cnc5c(N)ncnc54)[C@H](O)[C@@H]3O)O2)c(=O)[nH]c1=O	290	77	15
Cc1cn(C2C[C@H](O)[C@@H](COP(=O)(O)CP(=O)(O)OP(=O)(O)OP(=O)(O)OP(=O)(O)OC[C@H]3OC(n4cnc5c(N)ncnc54)[C@H](O)[C@@H]3O)O2)c(=O)[nH]c1=O (some centres undefined)	6	130	9.2
Cc1cn(C2C[C@H](O)[C@@H](COP(=O)(O)OP(=O)(O)OP(=O)(O)OP(=O)(O)OP(=O)(O)OP(=O)(O)OC[C@H]3OC(n4cnc5c(N)ncnc54)[C@H](O)[C@@H]3O)O2)c(=O)[nH]c1=O (some centres undefined)	6	20	–
Cc1cn([C@H]2C[C@H](O)[C@@H](COP(=O)(O)OP(=O)(O)OP(=O)(O)OP(=O)(O)OP(=O)(O)OC[C@H]3O[C@@H](n4cnc5c(N)ncnc54)[C@H](O)[C@@H]3O)O2)c(=O)[nH]c1=O	8	14	2.5
Cc1cn(C2C[C@H](O)[C@@H](COP(=O)(O)OP(=O)(O)OP(=O)(O)OC[C@H]3OC(n4cnc5c(N)ncnc54)[C@H](O)[C@@H]3O)O2)c(=O)[nH]c1=O (some centres undefined)	1230	> 500	> 500

Reference: ChEMBL document CHEMBL1124145, “Dinucleotide analogues as inhibitors of thymidine kinase, thymidylate kinase, and ribonucleotide reductase” (J Med Chem, 1988)
